Measurements of several laboratories.
Each line is one published result; the experiments were not run side by side.
Target: Inhibitor of nuclear factor kappa-B kinase subunit epsilon (IKBKE, Homo sapiens, UniProt Q14164)
One construct used (Q14164 1-716): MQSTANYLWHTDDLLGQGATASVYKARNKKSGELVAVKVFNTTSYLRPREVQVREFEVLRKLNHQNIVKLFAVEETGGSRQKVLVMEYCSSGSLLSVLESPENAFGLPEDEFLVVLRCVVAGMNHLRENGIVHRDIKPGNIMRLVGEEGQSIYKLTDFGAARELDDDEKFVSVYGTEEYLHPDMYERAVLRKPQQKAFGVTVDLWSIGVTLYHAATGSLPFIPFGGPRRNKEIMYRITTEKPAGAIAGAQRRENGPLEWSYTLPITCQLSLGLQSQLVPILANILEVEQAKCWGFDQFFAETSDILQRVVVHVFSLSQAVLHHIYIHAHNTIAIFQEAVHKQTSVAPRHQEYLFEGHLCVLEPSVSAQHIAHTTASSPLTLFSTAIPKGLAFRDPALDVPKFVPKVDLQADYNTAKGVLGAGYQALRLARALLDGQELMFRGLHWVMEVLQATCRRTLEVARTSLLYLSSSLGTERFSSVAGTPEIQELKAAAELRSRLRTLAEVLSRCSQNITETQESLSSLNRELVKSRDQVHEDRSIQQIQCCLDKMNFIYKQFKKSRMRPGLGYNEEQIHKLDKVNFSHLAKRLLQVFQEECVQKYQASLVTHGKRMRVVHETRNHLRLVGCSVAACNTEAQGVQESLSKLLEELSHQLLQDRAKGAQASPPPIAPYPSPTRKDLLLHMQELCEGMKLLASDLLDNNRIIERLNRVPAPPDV

With `NS(=O)(=O)c1ccc(CNc2nc(Nc3cccc(CN4CCOCC4)c3)ncc2C2CC2)cc1` the remaining activity was 43% (enzyme activity, inhibitor, radiometric; 1 µM).
`Cc1ccc(C(=O)NCc2ccsc2)cc1C#Cc1cn(C(C)C)c2ncnc(N)c12` gave an activity vs control of 104% (enzyme activity, inhibitor; 1 µM).
With `CN1CCc2cc(Nc3ncc(C4CC4)c(NCCCNC(=O)C4CCC4)n3)ccc2C1` the remaining activity was 4% (enzyme activity, inhibitor, radiometric; 1 µM).
`C[C@@H]1CN(c2cc(-c3nn(C)c4ccc(OC5(C)CC5)cc34)ncn2)C[C@H](C)O1` gave a remaining binding of 65% (cell-free assay, competition with immobilised ligand; 1 µM).
For `Cc1nn(CC(F)(F)F)cc1Nc1nccc(NCc2ccc(S(N)(=O)=O)cc2)n1`, the remaining activity was 73% (enzyme activity, inhibitor, radiometric; 1 µM).
The remaining binding of `Cc1c(NC(=O)c2cc(C(N)=O)nc3cc(F)ccc23)c(C(F)(F)F)nn1Cc1ccc(C#N)cc1` is reported as 75% (cell-free assay, competition with immobilised ligand; 1 µM).
The remaining activity of `Cc1nn(CC(F)(F)F)cc1Nc1nccc(NCCc2cnc[nH]2)n1` is reported as 83% (enzyme activity, inhibitor, radiometric; 1 µM).
For `Nc1nc(Nc2ccc(S(N)(=O)=O)cc2)nn1C(=O)c1c(F)cccc1F`, the remaining signal was 95.9% (cell-free assay; 0.5 µM).
For `Cc1nn(CC(F)(F)F)cc1Nc1ncc(C2CC2)c(NCc2ccc(S(N)(=O)=O)cc2)n1`, the remaining activity was 43% (enzyme activity, inhibitor, radiometric; 1 µM).
The remaining binding of `COc1ccnn2ncc(-c3ccnc(N(C)C)n3)c12` is reported as 94% (binding; 1 µM).
For `COc1cc2ncnc(Nc3ccc(Oc4ccccc4)cc3C)c2cc1OC`, the inhibition was 5% (enzyme activity, inhibitor; 1 µM).
With `COc1cc2c(N3CCN(C(=O)Nc4ccc(OC(C)C)cc4)CC3)ncnc2cc1OCCCN1CCCCC1` the remaining signal was 96.2% (cell-free assay; 0.5 µM).
The remaining binding of `CC(=O)C1=C(C)N(c2cccc(C(F)(F)F)c2)C(=O)N[C@@H]1c1ccc(C#N)nc1` is reported as 98.2% (cell-free assay, competition with immobilised ligand; 1 µM).
The inhibition of `CCOc1cc(-c2nncn2C)ccc1Nc1ncc2cc(C)nc(NCC(C)(C)C)c2n1` is reported as under 15% (enzyme activity, inhibitor, FRET; 1 µM).
For `Cc1ccc(NC(=O)c2ccc(C)c(C(F)(F)F)c2)cc1C#Cc1nn(C2CCC(O)CC2)c2ncnc(N)c12` (stereo not shown), the remaining signal was 94% (cell-free assay; 10 µM).
For `c1cc(CN2CCOCC2)cc(Nc2nccc(NCCc3cnc[nH]3)n2)c1`, the remaining activity was 80% (enzyme activity, inhibitor, radiometric; 1 µM).
`O=C(N[C@H]1CCCCC/C=C\C2C[C@@]2(C(=O)O)NC(=O)[C@@H]2C[C@@H](Oc3ccncc3)CN2C1=O)OC1CCCC1` (stereo partly shown) has a remaining binding of 100% (binding, competition with immobilised ligand; 1 µM).
`COc1cc(Nc2c(C#N)cnc3cc(OCCCN4CCN(C)CC4)c(OC)cc23)c(Cl)cc1Cl` gave a remaining signal of 75.4% (cell-free assay; 0.5 µM).
`CC(C)CC(=O)N1CCc2nc(-c3ccc(Br)cc3)nc(N(C)Cc3ccccc3)c2C1` gave a remaining binding of 100% (cell-free assay, competition with immobilised ligand; 0.1 µM).
With `CC/C(=N\NC(=O)NCc1cccc(O)c1)c1ccc(O)c(C)c1O` the inhibition was -0.4% (enzyme activity, inhibitor; 0.1 µM).
For `Cc1noc([C@H]2C[C@@H](c3ccc(C(F)(F)F)cc3)CN(C(=O)N3CCS(=O)(=O)C3)C2)n1`, the remaining binding was 100% (cell-free assay, competition with immobilised ligand; 1 µM).
`N#CCCc1ccc2c(c1)-c1[nH]c3ccc([N+](=O)[O-])cc3c1CC(=O)N2` has a remaining signal of 89.2% (cell-free assay; 0.5 µM).
